A word on the inhibition: it is the relative decrease from the control value, in per cent.

Experimental findings from PubChem BioAssay are described below.

The source made the active and inactive calls.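 The calls were made as follows, unless noted: active = inhibition above 20% together with a positive visual image hit; inconclusive = visual image hit but inhibition not above 20%; inactive = no visual image hit.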

Experiment [1] is described as follows: inhibitors of TNFa-induced NFkB p65 translocation, primary screen, imaging, HUVEC, MLSMR starter and 10KST1 sets (AID 438).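 Also: compound added about 3h40 before a 20 min TNFalpha stimulation.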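 As to inhibition: signal is the nuclear over cytoplasmic p65 intensity ratio per well.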 The note with it: HUVEC TNFa-induced p65 nuclear translocation; cell count: measured here: nuclei count (cytotoxicity indicator), at 2.08 µM; inhibition: at 2 µM, stronger effect = higher value, 0% TNFa-plus-vehicle, 100% no-TNFa wells.
The nature of experiment [2]: inhibitors of mutant huntingtin aggregation, primary screen, imaging, exon1htt(103Q)mCFP cells, high-content imaging (AID 483;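 active = visual image review flags a hit and inhibition of aggregation exceeds 20%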;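 also: compound exposure lasted 3 days before fixation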;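 as to nuclei count: percent of the per-plate median nuclei count of sample wells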). The note with it: exon1htt(103Q)mCFP cell line, aggregate imaging, at 2 µM; inhibition of aggregation: stronger effect = higher value; nuclei count: measured here: cell count, toxicity.
A short description of experiment [3]: inhibitors of E-selectin induction by TNFa, primary screen, imaging, HUVEC, immunofluorescence, MLSMR starter and 10KST1 sets (AID 487;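 active = visually confirmed hit in the image check and inhibition above 20%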;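 as to inhibition: signal is fraction of cell area covered by stained E-selectin grains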;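 as to nuclei count: 100% = median nuclei count of all wells on the same plate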). The note with it: HUVEC TNFalpha-induced E-selectin immunofluorescence imaging, at 2 µM; inhibition: stronger effect = higher value; nuclei count: measured here: cell number, toxicity.
In experiment [4] the target is Voltage-gated potassium channel subunit beta-2 (Rattus norvegicus) (UniProt P62483). Put plainly: KvBeta enzyme negative modulators, primary screen, biochemical, NADPH fluorescence (AID 622;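 active = fluorescence slope higher than the sample average by over 3 SD, cut at about -0.22 in these data, passing the limit was not always enough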;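 also: slope of raw intensity against log time taken from 70 to 1610 s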). The note with it: recombinant KvBeta, 4-cyanobenzaldehyde reduction, at 10 µM, stronger effect = higher value.
For experiment [5] the target is unchanged. Description: KvBeta positive modulators, primary screen, biochemical, NADPH fluorescence (AID 623;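 active = NADPH fluorescence slope more negative than the mean of all samples by about 3 SD, 99.7% confidence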;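 also: fluorescence intensity change per second fitted from 20 to 320 s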). Conditions: Recombinant KvBeta, NADPH fluorescence decrease slope, 10 min; at 10 µM; stronger effect = lower value.
The target of experiment [6] is Muscarinic acetylcholine receptor M4 (Homo sapiens) (UniProt P08173). Put plainly: compounds altering M4/GIRK thallium flux, either direction, primary screen, M4 allosteric agonist project, cell-based, HEK293 M4/GIRK, BTC-AM (AID 625;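 active = fluorescence slope after compound addition differing from the mean of all tested samples at 99.7% confidence, mostly higher but some lower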;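 also: thallium influx through GIRK channels coupled to M4 in HEK293 cells with BTC-AM dye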). Conditions: at 10 µM, actives lie on both sides. The method in brief:
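System: HEK293 cells with M4 receptor and GIRK channels | Incubation: Cells overnight at 37 °C, BTC-AM loading 1 h, reads 2 min total | Technique: Kinetic BTC-AM fluorescence sampled at 1 Hz, 10 s pre-addition baseline | Measure: Post-addition slope, 15–24 s, of baseline-normalized fluorescence | Control set: Carbachol positive, DMSO negative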

A short description of experiment [7]: inhibitors of Sendai virus-induced IRF3 signaling, primary screen, TLR/RLR signaling modifier project, cell-based, Sendai virus stimulus, luciferase, 10K MLSCN set (AID 602276;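 active = inhibition at or above 50% at 10 µM; inactive = inhibition below 50%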;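 also: firefly luciferase from ISG56 promoter only with Renilla not read in this screen; 0% = Sendai virus plus DMSO and 100% = medium plus DMSO without virus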). Conditions: HEK293 RL24 IRF3 luciferase reporter, at 10 µM, stronger effect = higher value. A general note: A reporter such as luciferase makes a cellular process visible.
Experiment [8] is described as follows: inhibitors of poly I:C-induced TLR3 signaling, primary screen, cell-based, poly I:C stimulus, luciferase, 10K MLSCN set (AID 602277;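 active = inhibition of the reporter signal at or above 50%; inactive = inhibition below 50%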). The note with it: HEK293-TLR3 RL24 IRF3 luciferase reporter, at 10 µM, stronger effect = higher value.

Sequence of Muscarinic acetylcholine receptor M4 (Homo sapiens) (P08173 whole entry, looked up): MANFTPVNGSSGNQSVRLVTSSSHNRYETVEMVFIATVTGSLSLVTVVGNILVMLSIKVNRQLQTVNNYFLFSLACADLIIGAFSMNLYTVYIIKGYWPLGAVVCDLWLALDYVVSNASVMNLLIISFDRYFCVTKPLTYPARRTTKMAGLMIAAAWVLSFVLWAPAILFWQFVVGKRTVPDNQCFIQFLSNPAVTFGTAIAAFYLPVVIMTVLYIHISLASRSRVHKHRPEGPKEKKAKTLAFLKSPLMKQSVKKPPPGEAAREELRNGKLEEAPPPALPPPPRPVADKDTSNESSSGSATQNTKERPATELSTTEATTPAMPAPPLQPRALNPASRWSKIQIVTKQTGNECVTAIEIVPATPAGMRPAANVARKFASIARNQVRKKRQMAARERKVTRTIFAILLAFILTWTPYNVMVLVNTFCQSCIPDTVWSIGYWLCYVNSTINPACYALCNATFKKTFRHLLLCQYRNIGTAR
Sequence of Voltage-gated potassium channel subunit beta-2 (Rattus norvegicus) (P62483 whole entry, looked up): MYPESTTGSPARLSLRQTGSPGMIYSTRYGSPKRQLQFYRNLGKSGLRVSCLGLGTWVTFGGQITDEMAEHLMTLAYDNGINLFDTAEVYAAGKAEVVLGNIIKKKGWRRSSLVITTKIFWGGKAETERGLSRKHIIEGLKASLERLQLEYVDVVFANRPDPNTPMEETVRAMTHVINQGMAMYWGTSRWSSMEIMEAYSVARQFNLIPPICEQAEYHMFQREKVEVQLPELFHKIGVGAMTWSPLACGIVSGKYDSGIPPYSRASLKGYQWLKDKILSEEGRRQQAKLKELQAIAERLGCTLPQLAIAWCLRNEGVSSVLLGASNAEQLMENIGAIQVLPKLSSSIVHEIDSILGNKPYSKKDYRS

On to `Oc1ccc(N2CCN(C(c3cccnc3)c3nnnn3Cc3ccccc3)CC2)cc1` (centres undefined), for which the cell count in experiment [1] was found to be 612. In addition, the inhibition in experiment [1] is 1.4% (inactive); in experiment [3] it was -71.6% (inactive); in experiment [7], 9.52% (inactive); in experiment [8] it was -11.5% (inactive). Further, the inhibition of aggregation in experiment [2] is -2.4% (inactive). The nuclei count in experiment [2] amounted to 118%; in experiment [3] it was 113%. In addition, the figures for the fluorescence slope in experiment [4] and in experiment [6] were -0.468 (inactive) and 0.0054 (inactive), respectively. Also, the NADPH fluorescence slope in experiment [5] was -0.000313 (inactive).

For `CCNC(=O)CC(=O)Nc1ccccc1C(=O)O`, in experiment [1], the cell count was 725. Moreover, the inhibition is -14.7% (inactive) in experiment [1], -35.3% (inactive) in experiment [3], 17.2% (inactive) in experiment [7] and 16.6% (inactive) in experiment [8]. In experiment [2], the inhibition of aggregation is 11.3% (inactive). Besides, the nuclei count in experiment [2] was found to be 90.3%; in experiment [3] it was 118%. Moreover, the figures for the fluorescence slope in experiment [4] and in experiment [6] were -0.282 (inactive) and 0.00586 (inactive), respectively. For the same molecule, in experiment [5], the NADPH fluorescence slope is -2.6e-05 (inactive).

`CCOc1ccc(C(CC(=O)O)NC(=O)c2ccco2)cc1OC` (centres undefined): the cell count in experiment [1] came to 562. Further, the inhibition in experiment [1] is 1.8% (inactive); in experiment [3], 22.7% (inactive); in experiment [7], 9.42% (inactive); in experiment [8], 29.4% (inactive). Also, in experiment [2], the inhibition of aggregation was -9.7% (inactive). In addition, the nuclei count in experiment [2] was 113%; in experiment [3], 106%. Besides, the results for the fluorescence slope in experiment [4] and in experiment [6] were -0.35 (inactive) and 0.00565 (inactive), respectively. Also, in experiment [5], the NADPH fluorescence slope was -3.7e-05 (inactive).

Regarding `CCOC(=O)CCC(=O)Nc1ccc(S(=O)(=O)N2CCCC2)cc1`, the cell count in experiment [1] was determined as 720. In addition, the inhibition is -3% (inactive) in experiment [1], -15.9% (inactive) in experiment [3], -1.78% (inactive) in experiment [7] and 100% (active) in experiment [8]. Further, the inhibition of aggregation in experiment [2] was 3.2% (inactive). For the same molecule, the nuclei count in experiment [2] turned out to be 98.3%; in experiment [3], 126%. The fluorescence slope in experiment [4] was -0.468 (inactive); in experiment [6], 0.00707 (inactive). Also, the NADPH fluorescence slope in experiment [5] was 2.8e-05 (inactive).

For the molecule `CCOc1ccc(S(=O)(=O)Nc2ccccc2C(=O)Nc2ccccc2N2CCOCC2)cc1`, the cell count in experiment [1] is 322. Also, the inhibition is -2.1% (inactive) in experiment [1], -24.9% (inactive) in experiment [3], 11.5% (inactive) in experiment [7] and 25.7% (inactive) in experiment [8]. The inhibition of aggregation in experiment [2] is 17.2% (inactive). The nuclei count turned out to be 94.9% in experiment [2] and 106% in experiment [3]. Besides, the figures for the fluorescence slope in experiment [4] and in experiment [6] were -0.522 (inactive) and 0.00582 (inactive), respectively. Further, in experiment [5], the NADPH fluorescence slope is -3.2e-05 (inactive).

Regarding `CCC(=O)n1nc(-c2ccco2)nc1N`, the cell count in experiment [1] was 594. The inhibition in experiment [1] is -0.5% (inactive); in experiment [3] it was -153% (inactive); in experiment [7], 14.3% (inactive); in experiment [8] it was 15.1% (inactive). In addition, the inhibition of aggregation in experiment [2] is -13.1% (inactive). In addition, the nuclei count in experiment [2] was 104%; in experiment [3], 114%. In addition, the fluorescence slope in experiment [4] was -0.486 (inactive); in experiment [6], 0.00538 (inactive). Also, the NADPH fluorescence slope in experiment [5] is -4.1e-05 (inactive).

For `CC1(C)CC(=O)c2cnc(NC(=O)CSc3nc4ccccc4o3)nc2C1`, in experiment [1], the cell count is 257. The inhibition is -5.5% (inactive) in experiment [1], -79.9% (inactive) in experiment [3], -3.99% (inactive) in experiment [7] and 20% (inactive) in experiment [8]. For the same molecule, in experiment [2], the inhibition of aggregation is -24.6% (inactive). For the same molecule, the nuclei count in experiment [2] amounted to 87.1%; in experiment [3], 107%. The fluorescence slope in experiment [4] was -0.294 (inactive); in experiment [6], 0.00793 (inactive). Further, in experiment [5], the NADPH fluorescence slope is -1.5e-05 (inactive).

Take `Cc1noc(C)c1COc1cccc(C(=O)Oc2ccc3c(c2)OCO3)c1`: in experiment [1], the cell count worked out at 329. The inhibition in experiment [1] is -9.6% (inactive); in experiment [3] it was 1.2% (inactive); in experiment [7], 8.11% (inactive); in experiment [8] it was 15.8% (inactive). Also, the inhibition of aggregation in experiment [2] is 4.3% (inactive). Besides, the nuclei count came out at 80.2% in experiment [2] and 100% in experiment [3]. The fluorescence slope was -0.567 (inactive) in experiment [4] and 0.00685 (inactive) in experiment [6]. Moreover, the NADPH fluorescence slope in experiment [5] is -2.5e-05 (inactive).

As for `CCN(CC)c1ccc2c(c1)CCCN2`, the cell count in experiment [1] worked out at 669. Besides, the inhibition in experiment [1] was 6.8% (inactive); in experiment [3], -36.1% (inactive); in experiment [7] it was 8.33% (inactive); in experiment [8], 1.7% (inactive). Also, the inhibition of aggregation in experiment [2] was 2.8% (inactive). The figures for the nuclei count in experiment [2] and in experiment [3] were 91% and 126%, respectively. Besides, the fluorescence slope in experiment [4] was -0.559 (inactive); in experiment [6] it was 0.00991 (inactive). Further, the NADPH fluorescence slope in experiment [5] was 3.7e-05 (inactive).

As to `CC1CC(=O)C2=C(C1)OC(N)=C(C#N)C2c1coc2ccccc2c1=O` (centres undefined), the cell count in experiment [1] came to 282. For the same molecule, the inhibition in experiment [1] was -10.1% (inactive); in experiment [3], 24.1% (inactive); in experiment [7], 19.2% (inactive); in experiment [8], 23.4% (inactive). In experiment [2], the inhibition of aggregation is 8.2% (inactive). Moreover, the nuclei count in experiment [2] is 79.3%; in experiment [3], 82.2%. Moreover, the fluorescence slope in experiment [4] was -0.514 (inactive); in experiment [6] it was 0.00433 (inactive). Also, in experiment [5], the NADPH fluorescence slope is -4.1e-05 (inactive).

`Cc1nc(SCC(=O)N2CCC(C(N)=O)CC2)n[nH]1`: the cell count in experiment [1] is 516. For the same molecule, the inhibition in experiment [1] was -17.1% (inactive); in experiment [3], -33.4% (inactive); in experiment [7], -0.32% (inactive); in experiment [8] it was -1.6% (inactive). Further, in experiment [2], the inhibition of aggregation was -2.4% (inactive). The nuclei count in experiment [2] amounted to 98.4%; in experiment [3] it was 119%. In addition, the values for the fluorescence slope in experiment [4] and in experiment [6] were -0.581 (inactive) and 0.00602 (inactive), respectively. For the same molecule, the NADPH fluorescence slope in experiment [5] is -5.6e-05 (inactive).

As to `COC(=O)c1[nH]c(C)c(/C(O)=C2\C(=O)C(=O)N(CCCN3CCOCC3)C2c2ccccn2)c1C` (centres undefined), the cell count in experiment [1] worked out at 814. Besides, the inhibition is 0.6% (inactive) in experiment [1], -1.3% (inactive) in experiment [3], 12.3% (inactive) in experiment [7] and 9.49% (inactive) in experiment [8]. Besides, the inhibition of aggregation in experiment [2] was 14.2% (inactive). Also, the figures for the nuclei count in experiment [2] and in experiment [3] were 110% and 113%, respectively. The fluorescence slope in experiment [4] is -0.473 (inactive); in experiment [6] it was 0.00368 (inactive). Further, the NADPH fluorescence slope in experiment [5] was -2.7e-06 (inactive).

As for `O=c1c2ccccc2sn1-c1ccc(S(=O)(=O)N2CCCCC2)cc1`, the cell count in experiment [1] came to 539. Moreover, the inhibition is -20.9% (inactive) in experiment [1], 53.4% (inactive) in experiment [3], 3.69% (inactive) in experiment [7] and 7.09% (inactive) in experiment [8]. The inhibition of aggregation in experiment [2] was -8.4% (inactive). In addition, the figures for the nuclei count in experiment [2] and in experiment [3] were 115% and 83.7%, respectively. The fluorescence slope in experiment [4] is -0.271 (inactive); in experiment [6], 0.00829 (inactive). In addition, the NADPH fluorescence slope in experiment [5] was -1.7e-05 (inactive).

Consider `COc1ccc(N(CC(=O)N2CCN(Cc3ccc4c(c3)OCO4)CC2)S(C)(=O)=O)cc1OC`, for which the cell count in experiment [1] turned out to be 359. The inhibition in experiment [1] was 5% (inactive); in experiment [3], -52.6% (inactive); in experiment [7], 21.2% (inactive); in experiment [8], 20.2% (inactive). Further, the inhibition of aggregation in experiment [2] was 2.1% (inactive). For the same molecule, the nuclei count in experiment [2] was determined as 120%; in experiment [3], 112%. Also, the fluorescence slope in experiment [4] is -0.538 (inactive); in experiment [6] it was 0.00506 (inactive). Also, the NADPH fluorescence slope in experiment [5] is -1.7e-05 (inactive).
